Measurements: ChEMBL document CHEMBL1148214, “In-vitro cytotoxic activities of the major bromophenols of the red alga Polysiphonia lanosa and some novel synthetic isomers” (J Nat Prod, 2004)
Activity calls are given as the source filed them. The rule behind the calls is not given here.

Columns and labels:
DLD-1 [1] = assay: Cytotoxicity against human DLD1 cells after 96 hrs by MTT assay; format: functional, cell-based; design: unit not given here
Summary of the method: (§1)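 DLD-1 or HCT-116 cells in RPMI 1640 with 10% FCS, seeded at 1 × 10^4 cells mL-1 and incubated overnight at 37 °C, 5% CO2. Continuous 4-day drug exposure, drug in DMSO (max 0.1%), 8 wells per concentration. MTT 0.5 mg mL-1 for 4 h; formazan in DMSO read at 550 nm. IC50 taken as 50% growth inhibition versus control; 5FU positive control; triplicate.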

HCT-116 = assay: Cytotoxicity against human HCT116 cells after 96 hrs by MTT assay; format: functional, cell-based; summary of the method: as §1
DLD-1 [2] = assay: Cytotoxicity against human DLD1 cells after 3 hrs by MTT assay; format: functional, cell-based
Summary of the method: (§2)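 DLD-1 cells seeded at 1 × 10^4 cells mL-1 and incubated overnight at 37 °C, 5% CO2. Drug was in DMSO (max 0.1% final) diluted in medium, 8 wells per concentration. After 1, 3 or 24 h the drug was removed, cells washed twice and grown in fresh medium to 4 days total. MTT at 0.5 mg mL-1 for 4 h; formazan dissolved in DMSO, absorbance read at 550 nm. IC50 determined relative to control survival; triplicate experiments.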

DLD-1 [3] = assay: Cytotoxicity against human DLD1 cells after 24 hrs by MTT assay; format: functional, cell-based; summary of the method: as §2
DLD-1 [4] = assay: Cell cycle arrest in human DLD1 cells assessed as accumulation at G0/G1 phase at 5 umol after 72 hrs by flow cytometry; format: functional
Summary of the method: (§3)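 DLD-1 cells seeded at 5 × 10^4 cells mL-1 and grown 24 h at 37 °C, then exposed to drug for 72 h. Harvested by trypsinisation, fixed in 70% EtOH, suspended in PBS pH 7.3, RNase-treated and stained with propidium iodide for 30 min at 37 °C. DNA content measured by flow cytometry on 10 000 cells; percentage of cells in each cycle phase calculated.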

DLD-1 [5] = assay: Cell cycle arrest in human DLD1 cells assessed as accumulation at G0/G1 phase at 10 umol after 72 hrs by flow cytometry; format: functional; summary of the method: as §3
DLD-1 [6] = assay: Cytotoxicity against human DLD1 cells after 1 hr by MTT assay; format: functional, cell-based; summary of the method: as §2
DLD-1 [7] = assay: Cell cycle arrest in human DLD1 cells assessed as accumulation at S phase at 10 umol after 72 hrs by flow cytometry; format: functional; summary of the method: as §3
DLD-1 [8] = assay: Cell cycle arrest in human DLD1 cells assessed as accumulation at G0/G1 phase at 2.5 umol after 72 hrs by flow cytometry; format: functional; summary of the method: as §3
DLD-1 [9] = assay: Cell cycle arrest in human DLD1 cells assessed as accumulation at G2/M phase at 10 umol after 72 hrs by flow cytometry; format: functional; summary of the method: as §3
DLD-1 [10] = assay: Cell cycle arrest in human DLD1 cells assessed as accumulation at G2/M phase at 2.5 umol after 72 hrs by flow cytometry; format: functional; summary of the method: as §3
DLD-1 [11] = assay: Cytotoxicity against human DLD1 cells at 8 umol after 96 hrs by MTT assay; format: functional, cell-based
Summary of the method: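 DLD-1 cells exposed continuously for 4 days to drug at 8 µmol in DMSO-containing medium (max 0.1% DMSO). Survival measured by MTT at 0.5 mg mL-1 for 4 h, formazan read at 550 nm, and expressed as percentage of mean control absorbance.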

DLD-1 [12] = assay: Cell cycle arrest in human DLD1 cells assessed as accumulation at G2/M phase at 5 umol after 72 hrs by flow cytometry; format: functional; summary of the method: as §3
DLD-1 [13] = assay: Cell cycle arrest in human DLD1 cells assessed as accumulation at S phase at 2.5 umol after 72 hrs by flow cytometry; format: functional; summary of the method: as §3
DLD-1 [14] = assay: Cell cycle arrest in human DLD1 cells assessed as accumulation at S phase at 5 umol after 72 hrs by flow cytometry; format: functional; summary of the method: as §3

| Structure (SMILES) | IC50 (DLD-1 [1]) | IC50 (HCT-116) [µmol] | other results |
| --- | --- | --- | --- |
| O=Cc1cc(O)c(O)c(Br)c1Br | 30.9 |  |  |
| COCc1cc(Br)c(O)c(O)c1Br | 7.27 | 3.48 |  |
| CCCOCc1cc(O)c(O)c(Br)c1 | 26.3 |  |  |
| CCCOCc1cc(Br)c(O)c(O)c1Br | 1.72 | 0.8 | IC50 (DLD-1 [2]): 77.98 µmol; IC50 (DLD-1 [3]): 2.71 µmol; Activity (DLD-1 [4]): 19.65%; Activity (DLD-1 [5]): 56.4%; IC50 (DLD-1 [6]): 79.76 µmol; Activity (DLD-1 [7]): 33.65%; Activity (DLD-1 [8]): 32.14%; Activity (DLD-1 [9]): 9.95%; Activity (DLD-1 [10]): 25.65%; Activity (DLD-1 [11]): Active; Activity (DLD-1 [12]): 19.79%; Activity (DLD-1 [13]): 42.21%; Activity (DLD-1 [14]): 60.56% |
| CCOCc1cc(Br)c(O)c(O)c1Br | 7.15 | 1.54 |  |
| CCOCc1cc(O)c(O)c(Br)c1 | 35.1 |  |  |
| Oc1c(O)c(Br)c(Br)c(Br)c1Br [TETRABROMOCATECHOL] | 6.43 | 8.75 |  |
| OCc1cc(O)c(O)c(Br)c1 | 51.5 |  |  |
| OCc1cc(Br)c(O)c(O)c1Br | 15 | 21.4 |  |
| OCc1cc(O)c(O)c(Br)c1Br [LANOSOL] |  | 20.4 |  |
| O=c1[nH]cc(F)c(=O)[nH]1 [FLUOROURACIL] |  | 4.93 |  |
| COCc1cc(O)c(O)c(Br)c1 | 35.3 |  |  |
| O=Cc1cc(Br)c(O)c(O)c1Br | 31 |  |  |
| CCOCc1cc(O)c(O)c(Br)c1Br [ETHYL LANOSOL] | 13.5 | 2.51 |  |
| COCc1cc(O)c(O)c(Br)c1Br |  | 14.1 |  |
| O=Cc1cc(O)c(O)c(Br)c1 | 27.9 |  |  |
| COc1cc(C=O)cc(Br)c1O | > 200 |  |  |
| CCCOCc1cc(O)c(O)c(Br)c1Br | 12.4 | 1.32 |  |
